Measurements from different studies.
Each line is one published result; the experiments were not run side by side. pEC50, pIC50: −log10 of the molar value. Values after ≈ are worked out from the molar mass of the structure shown.

O=[N+]([O-])C1=Cc2ccccc2OC1c1ccccc1Br (stereo not drawn)
IC50 (Leishmania tropica; parasite growth; THP-1; 72 h, intracellular, amastigote): 154 µg/mL

S=C(NN=Cc1ccc(Br)cc1)Nc1cccnc1
pIC50 (Leishmania tropica; parasite growth; J774.A1; 72 h, intracellular, amastigote): 3.32

COc1ccc(N=Nc2c(N)nn3c(-c4ccco4)cc(-c4ccc(OCc5ccccc5)cc4)nc23)cc1
MIC (Saccharomyces cerevisiae; microbial growth, broth dilution; ATCC9763): 62.5 µg/mL (≈ 121 µM)

CNC(=S)NN=Cc1ccc(Br)cc1
pIC50 (Leishmania tropica; parasite growth, MTT; 72 h, promastigote): 4.03

CCOC(=O)C1=C(CN2CCC(C(=O)Nc3ccccc3B3OC(C)(C)C(C)(C)O3)C2)NC(c2nccs2)=NC1c1ccc(F)cc1Br (stereo not drawn)
pEC50 (Hepatitis B virus; viral replication, inhibitor, qPCR; HepDES19; 72 h): 5.50

COc1ccc(N=Nc2c(N)nn3c(-c4ccc(Cl)cc4Cl)cc(-c4ccc(OCc5ccccc5)cc4)nc23)cc1
MFC (Saccharomyces cerevisiae; microbial killing, broth dilution; ATCC9763): 500 µg/mL (≈ 840 µM)

C[C@@H]1[C@H](O)[C@@H](C)/C=C/C=C/C=C/C=C/C=C/C=C/C=C/[C@H](O[C@@H]2O[C@H](C)[C@@H](O)[C@H](N)[C@@H]2O)C[C@@H]2O[C@](O)(C[C@@H](O)C[C@@H](O)[C@H](O)CC[C@@H](O)C[C@@H](O)CC(=O)O[C@H]1C)C[C@H](O)[C@H]2C(=O)O
pIC50 (Leishmania tropica; parasite growth; J774.A1; 72 h, intracellular, amastigote): 4.55

CCOC(=O)C1=C(CN2CCN(Cc3cccc(B(O)O)c3)CC2)NC(c2nccs2)=NC1c1ccc(F)cc1Br (stereo not drawn)
pEC50 (Hepatitis B virus; viral replication, inhibitor, qPCR; HepDES19; 72 h): 5.90

CCCCN1CN(CC(=O)O)CSC1=S
pIC50 (Leishmania tropica; parasite growth, MTT; 48 h, promastigote): 4.03

Cc1ccc(N=Nc2c(N)nn3c(-c4ccc(C)cc4)cc(-c4ccc(OCc5ccccc5)cc4)nc23)cc1
MIC (Saccharomyces cerevisiae; microbial growth, broth dilution; ATCC9763): 62.5 µg/mL (≈ 119 µM)

C[C@@H]1[C@H](O)[C@@H](C)/C=C/C=C/C=C/C=C/C=C/C=C/C=C/[C@H](O[C@@H]2O[C@H](C)[C@@H](O)[C@H](N)[C@@H]2O)C[C@@H]2O[C@](O)(C[C@@H](O)C[C@@H](O)[C@H](O)CC[C@@H](O)C[C@@H](O)CC(=O)O[C@H]1C)C[C@H](O)[C@H]2C(=O)O
MIC (Saccharomyces cerevisiae; microbial growth, broth dilution; BY4742; 48 h): 0.25 µg/mL (≈ 0.271 µM)

COc1ccc(C=NNC(=S)Nc2cccnc2)cc1
pIC50 (Leishmania tropica; parasite growth, MTT; 72 h, promastigote): 3.19

Cc1ccc(N=Nc2c(N)nn3c(-c4ccc(Cl)cc4Cl)cc(-c4ccc(OCc5ccccc5)cc4)nc23)cc1
MIC (Saccharomyces cerevisiae; microbial growth, broth dilution; ATCC9763): 31.3 µg/mL (≈ 54 µM)

COc1ccc(C2Oc3ccccc3C=C2[N+](=O)[O-])cc1 (stereo not drawn)
IC50 (Leishmania tropica; parasite growth; THP-1; 72 h, intracellular, amastigote): 150 µg/mL

CCOC(=O)C1=C(CN2CCC[C@H]2C(=O)Nc2ccc(B(O)O)cc2)NC(c2nccs2)=N[C@@H]1c1ccc(F)cc1Br
pEC50 (Hepatitis B virus; viral replication, inhibitor, qPCR; HepDES19; 72 h): 4.48

O=[N+]([O-])C1=Cc2ccccc2OC1c1cccc(OCc2ccc([N+](=O)[O-])cc2)c1 (stereo not drawn)
IC50 (Leishmania tropica; parasite growth; THP-1; 72 h, intracellular, amastigote): 144 µg/mL

CNC(=S)NN=Cc1ccc([N+](=O)[O-])cc1
pIC50 (Leishmania tropica; parasite growth, MTT; 72 h, promastigote): 3.62

O=[N+]([O-])C1=Cc2ccccc2OC1c1ccc(OCc2ccc(Cl)cc2)cc1 (stereo not drawn)
IC50 (Leishmania tropica; parasite growth; THP-1; 72 h, intracellular, amastigote): 142 µg/mL

CCOC(=O)C1=C(CN2CCC(C(=O)Nc3ccc(B(O)O)cc3)C2)NC(c2nccs2)=NC1c1ccc(F)cc1Br (stereo not drawn)
pEC50 (Hepatitis B virus; viral replication, inhibitor, qPCR; HepDES19; 72 h): 6.30

CC(=O)N1CCN(c2ccc(OCC3COC(Cn4ccnc4)(c4ccc(Cl)cc4Cl)O3)cc2)CC1 (stereo not drawn)
MIC (Saccharomyces cerevisiae; microbial growth, broth dilution; ATCC9763): 1.95 µg/mL (≈ 3.67 µM)

CCOC(=O)C1=C(CN2CCN(Cc3ccc(B(O)O)cc3)CC2)NC(c2nccs2)=NC1c1ccc(F)cc1Br (stereo not drawn)
pEC50 (Hepatitis B virus; viral replication, inhibitor, qPCR; HepDES19; 72 h): 6.01

O=[N+]([O-])C1=Cc2ccccc2OC1c1ccccc1Cl (stereo not drawn)
IC50 (Leishmania tropica; parasite growth; THP-1; 72 h, intracellular, amastigote): 164 µg/mL

Nc1nn2c(-c3ccco3)cc(-c3ccc(OCc4ccccc4)cc3)nc2c1N=Nc1ccc(F)cc1
MFC (Saccharomyces cerevisiae; microbial killing, broth dilution; ATCC9763): 62.5 µg/mL (≈ 124 µM)

OC(Cn1cncn1)(Cn1cncn1)c1ccc(F)cc1F
MIC (Saccharomyces cerevisiae; microbial growth, broth dilution; BY4742; 48 h): 8 µg/mL (≈ 26.1 µM)

CNC(=S)NN=Cc1ccc(OC)c(OC)c1
pIC50 (Leishmania tropica; parasite growth, MTT; 72 h, promastigote): 3.59

COc1ccc(N=Nc2c(N)nn3c(-c4ccc(C)cc4)cc(-c4ccc(OCc5ccccc5)cc4)nc23)cc1
MIC (Saccharomyces cerevisiae; microbial growth, broth dilution; ATCC9763): 31.3 µg/mL (≈ 57.9 µM)

CCOC(=O)C1=C(CN2CCC(C(=O)Nc3ccccc3B(O)O)C2)NC(c2nccs2)=NC1c1ccc(F)cc1Br (stereo not drawn)
pEC50 (Hepatitis B virus; viral replication, inhibitor, qPCR; HepDES19; 72 h): 5.71

O=[N+]([O-])C1=Cc2ccccc2OC1c1ccc(OCc2ccc(F)cc2)cc1 (stereo not drawn)
IC50 (Leishmania tropica; parasite growth; THP-1; 72 h, intracellular, amastigote): 181 µg/mL

COc1ccc(C=NNC(=S)Nc2cccnc2)cc1OC
pIC50 (Leishmania tropica; parasite growth; J774.A1; 72 h, intracellular, amastigote): < 3.00

Cc1ccc(-c2cc(-c3ccc(OCc4ccccc4)cc3)nc3c(N=Nc4ccc(F)cc4)c(N)nn23)cc1
MFC (Saccharomyces cerevisiae; microbial killing, broth dilution; ATCC9763): 125 µg/mL (≈ 236 µM)

CCOC(=O)C1=C(CN2CCCC2C(=O)Nc2cccc(B(O)O)c2)NC(c2nccs2)=NC1c1ccc(F)cc1Br (stereo not drawn)
pEC50 (Hepatitis B virus; viral replication, inhibitor, qPCR; HepDES19; 72 h): 6.33

CNC(=S)NN=Cc1ccc(C)cc1
pIC50 (Leishmania tropica; parasite growth; J774.A1; 72 h, intracellular, amastigote): 3.35

O=[N+]([O-])C1=Cc2ccccc2OC1c1cccc(OCc2ccc(Cl)cc2)c1 (stereo not drawn)
IC50 (Leishmania tropica; parasite growth; THP-1; 72 h, intracellular, amastigote): 149 µg/mL
